Reference: ChEMBL document CHEMBL1123026, “Preparation and antiarthritic and analgesic activity of 4,5-diaryl-2-(substituted thio)-1H-imidazoles and their sulfoxides and sulfones” (1985)

Columns and labels:
Type in all cases: functional
[1] = tested on: Mus musculus; test: Effective dose determined by mouse phenyl-p-benzoquinone writhing (PQW) assay after peroral administration; conditions: po
Summary of the method: (§1)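 Fasted (17-21 h) female white mice, 5-20 per double-blind test, dosed orally with compound suspended in 1% methylcellulose. 0.20 mL aqueous 0.01% phenyl-p-benzoquinone given i.p. 6 min before a 10-min observation for stretching/writhing. ED50 (dose protecting 50% of mice) calculated by the moving-average method.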

[2] = tested on: Mus musculus; test: Effective dose by mouse phenyl-p-benzoquinone writhing (PQW)assay after peroral administration; highest dose was tested; conditions: po; summary of the method: as §1
[3] = tested on: Rattus norvegicus; test: Effective dose determined against rat adjuvant arthritis after peroral administration; conditions: po
Summary of the method: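 Male Lewis rats (130-150 g) given 0.1 mL Mycobacterium butyricum adjuvant (5 mg/mL in mineral oil) s.c. into the right hind paw; arthritis developed for 2 weeks. Groups of 10 matched for severity were dosed orally by gavage in PVA-acacia vehicle (10 mL/kg) for 7 days. Uninjected left paw volume was measured the day after the last dose. Percent decrease was calculated vs arthritic and nonarthritic controls. ED50 was read from a visually fitted semilog dose-response line.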

[4] = tested on: Rattus norvegicus; test: Decrease in paw volume by the effect of compound at a dose of 100 mg/kg
Summary of the method: (§2)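 Male Lewis rats (130-150 g) got 0.1 mL adjuvant (heat-killed Mycobacterium butyricum, 5 mg/mL in mineral oil) subplantar in the right hind paw and were left 2 weeks. Groups of 10 matched for severity were dosed orally by gavage (PVA-acacia vehicle, 10 mL/kg) for 7 days. Uninjected left hind paw volume was read the next day. % decrease = (arthritic control − treated)/(arthritic − nonarthritic control) × 100; Student's t-test.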

[5] = tested on: Rattus norvegicus; test: Decrease in paw volume by the effect of compound at a dose of 50 mg/kg; summary of the method: as §2
[6] = tested on: Rattus norvegicus; test: Decrease in paw volume was evaluated at dose 25 mg/kg; summary of the method: as §2
[7] = tested on: Rattus norvegicus; test: Decrease in paw volume was evaluated at dose 1 mg/kg; summary of the method: as §2

SMILES | ED50 [1] | ED50 [3] | other results
CS(=O)(=O)c1nc(-c2ccc(Cl)cc2)c(-c2ccc(Cl)cc2)[nH]1 | 3.7 mg/kg |  | 
C[S+]([O-])c1nc(-c2ccc(F)cc2)c(-c2ccc(F)cc2)[nH]1 (centres undefined) | > 130 mg/kg |  | 
CS(=O)(=O)c1nc(-c2ccc(F)cc2)c(-c2ccccc2)[nH]1 |  | > 9 mg/kg | ED50 [2]: 135 mg/kg
FC(Br)C(F)(F)Sc1nc(-c2ccccc2)c(-c2ccccc2)[nH]1 (centres undefined) | > 130 mg/kg | 11 mg/kg | 
CS(=O)(=O)c1nc(-c2ccc(Cl)cc2)c(-c2ccccc2)[nH]1 | > 130 mg/kg |  | 
FC(F)C(F)(F)Sc1nc(-c2cccc(Cl)c2)c(-c2ccccc2)[nH]1 | > 130 mg/kg |  | 
COc1ccc(-c2[nH]c(SC(F)(F)C(F)F)nc2-c2ccc(F)cc2)cc1 | > 130 mg/kg |  | 
CSc1nc(-c2ccc(Cl)cc2)c(-c2ccc(F)cc2)[nH]1 | > 130 mg/kg |  | 
Fc1ccc(-c2[nH]c(SC(F)(F)C(F)F)nc2-c2ccc(Cl)cc2)cc1 | > 130 mg/kg |  | 
CS(=O)(=O)c1nc(-c2ccc(F)cc2)c(-c2ccc(F)cc2)[nH]1 | > 130 mg/kg |  | 
Fc1ccc(-c2nc(SC(F)(F)C(F)F)[nH]c2-c2ccc(C(F)(F)F)cc2)cc1 | > 130 mg/kg |  | 
CSCSc1nc(-c2ccccc2)c(-c2ccccc2)[nH]1 | > 130 mg/kg | > 50 mg/kg | 
FC(F)C(F)(F)Sc1nc(-c2cccc(Cl)c2)c(-c2cccc(Cl)c2)[nH]1 | > 130 mg/kg | 1.2 mg/kg | 
COc1ccc(-c2nc([S+]([O-])CC(C)=O)[nH]c2-c2ccc(OC)cc2)cc1 (centres undefined) |  | 35 mg/kg | ED50 [2]: 135 mg/kg
C[S+]([O-])c1nc(-c2cccc(F)c2)c(-c2ccccc2)[nH]1 (centres undefined) | > 130 mg/kg |  | Decrease [4]: 67%
Fc1ccc(-c2nc(SC(F)F)[nH]c2-c2ccc(F)cc2)cc1 | > 130 mg/kg |  | 
CCOc1ccc(-c2[nH]c(S(C)(=O)=O)nc2-c2ccccc2)cc1 | > 130 mg/kg |  | Decrease [5]: 41%
FCC(F)(F)Sc1nc(-c2ccccc2)c(-c2ccccc2)[nH]1 | > 135 mg/kg | 2 mg/kg | 
COc1ccc(-c2[nH]c(SC)nc2-c2ccccc2)cc1 | > 130 mg/kg |  | Decrease [6]: 35%
C[S+]([O-])c1nc(-c2ccc(Cl)c(Cl)c2)c(-c2ccccc2)[nH]1 (centres undefined) | > 130 mg/kg |  | Decrease [5]: 46%

SMILES | ED50 [1] | ED50 [3] | other results
CCSc1nc(-c2ccccc2)c(-c2ccccc2)[nH]1 | > 130 mg/kg | 100 mg/kg | 
CSc1nc(-c2ccc(Cl)c(Cl)c2)c(-c2ccccc2)[nH]1 | > 130 mg/kg |  | Decrease [6]: 62%
FC(F)(F)Sc1nc(-c2ccccc2)c(-c2ccccc2)[nH]1 | > 130 mg/kg |  | Decrease [7]: 27%
COc1ccc(-c2nc(SC[S+](C)[O-])[nH]c2-c2ccc(OC)cc2)cc1 (centres undefined) |  | 52 mg/kg | 
CSc1nc(-c2ccc(Cl)cc2)c(-c2ccc(Cl)cc2)[nH]1 | > 135 mg/kg | 4 mg/kg | 
CCCC[S+]([O-])c1nc(-c2ccccc2)c(-c2ccccc2)[nH]1 (centres undefined) | > 130 mg/kg | > 100 mg/kg | 
COc1ccc(-c2[nH]c(SC(F)(F)C(F)F)nc2-c2ccccc2)cc1 | > 130 mg/kg | 30 mg/kg | 
COc1ccc(-c2nc(S(=O)(=O)C(C)C)[nH]c2-c2ccc(OC)cc2)cc1 | > 130 mg/kg |  | 
Fc1cccc(-c2nc(SC(F)(F)C(F)F)[nH]c2-c2ccccc2)c1 | > 130 mg/kg | 2.5 mg/kg | 
COc1ccc(-c2nc(SCC(C)=O)[nH]c2-c2ccc(OC)cc2)cc1 |  | 10 mg/kg | 
O=S(=O)(CC(F)(F)C(F)(F)F)c1nc(-c2ccccc2)c(-c2ccccc2)[nH]1 | > 130 mg/kg | > 100 mg/kg | 
Cl.Nc1ccc(-c2[nH]c(S(=O)(=O)C(F)(F)C(F)F)nc2-c2ccc(F)cc2)cc1 |  | > 3 mg/kg | 
FC(F)C(F)(F)Sc1nc(-c2ccc(C(F)(F)F)cc2)c(-c2ccccc2)[nH]1 | > 130 mg/kg |  | 
FC(F)C(F)(F)Sc1nc(-c2ccc(Cl)cc2)c(-c2ccc(Cl)cc2)[nH]1 | > 135 mg/kg | 0.33 mg/kg | 
Fc1ccc(-c2nc(SC(F)(F)C(F)F)[nH]c2-c2ccccc2)cc1 | > 130 mg/kg | 0.18 mg/kg | 
CS(=O)(=O)c1nc(-c2ccc(F)cc2)c(-c2ccc(C(F)(F)F)cc2)[nH]1 | > 130 mg/kg |  | 
FC(F)Sc1nc(-c2ccccc2)c(-c2ccccc2)[nH]1 | > 130 mg/kg | 27 mg/kg | 
CCCCSc1nc(-c2ccccc2)c(-c2ccccc2)[nH]1 | > 130 mg/kg | > 75 mg/kg | 
Cc1ccc(-c2[nH]c(S(C)(=O)=O)nc2-c2ccccc2)cc1 | > 130 mg/kg |  | Decrease [4]: 45%
FC(F)(F)CSc1nc(-c2ccc(Cl)cc2)c(-c2ccc(Cl)cc2)[nH]1 | > 130 mg/kg | 4 mg/kg | 
